Experimental data from ChEMBL document CHEMBL1933000, “Design, synthesis and antitumor activity of 4-aminoquinazoline derivatives targeting VEGFR-2 tyrosine kinase” (Bioorg Med Chem Lett, 2012).

How the values were obtained:
HUVEC = assay: Antiproliferative activity against VEGF-stimulated HUVEC after 48 hrs by sulforhodamine B assay; settings: Homo sapiens
[1] = Dissociation constant, pKa of the compound; type: physicochemical
[2] = Lipophilicity, log P of the compound; type: physicochemical; settings: octanol/water
Mus musculus [3] = assay: Toxicity in nude BALB/c mouse xenografted with human HepG2 cells assessed as clinically observable signs of toxicity at 100 mg/kg, po qd at 3 doses for 15 days; type: organism-based; set-up: dose 100 mg/kg, route oral; settings: in vivo, 360 h
Procedure, shortened: (§1)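 BALB/c-nu mice bearing sc flank HepG2 xenografts received oral compound once daily for 15 days, top dose 100 mg/kg, starting five days after implantation. Animals were watched for clinically observable toxicity signs and for body weight loss; n = 8.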

Angiopoietin-1 receptor = Angiopoietin-1 receptor (Homo sapiens, UniProt Q02763); assay: Inhibition of Tie2
[4] = target: Vascular endothelial growth factor receptor 2 (Homo sapiens, UniProt P35968); assay: Inhibition of human GST-tagged VEGFR2 intracellular domain using biotin-aminohexyl-EEEEYFELVAKKKK-NH2 as substrate after 30 mins by HTRF assay
Sequence of Vascular endothelial growth factor receptor 2 (P35968 whole entry, the tested form may be a part): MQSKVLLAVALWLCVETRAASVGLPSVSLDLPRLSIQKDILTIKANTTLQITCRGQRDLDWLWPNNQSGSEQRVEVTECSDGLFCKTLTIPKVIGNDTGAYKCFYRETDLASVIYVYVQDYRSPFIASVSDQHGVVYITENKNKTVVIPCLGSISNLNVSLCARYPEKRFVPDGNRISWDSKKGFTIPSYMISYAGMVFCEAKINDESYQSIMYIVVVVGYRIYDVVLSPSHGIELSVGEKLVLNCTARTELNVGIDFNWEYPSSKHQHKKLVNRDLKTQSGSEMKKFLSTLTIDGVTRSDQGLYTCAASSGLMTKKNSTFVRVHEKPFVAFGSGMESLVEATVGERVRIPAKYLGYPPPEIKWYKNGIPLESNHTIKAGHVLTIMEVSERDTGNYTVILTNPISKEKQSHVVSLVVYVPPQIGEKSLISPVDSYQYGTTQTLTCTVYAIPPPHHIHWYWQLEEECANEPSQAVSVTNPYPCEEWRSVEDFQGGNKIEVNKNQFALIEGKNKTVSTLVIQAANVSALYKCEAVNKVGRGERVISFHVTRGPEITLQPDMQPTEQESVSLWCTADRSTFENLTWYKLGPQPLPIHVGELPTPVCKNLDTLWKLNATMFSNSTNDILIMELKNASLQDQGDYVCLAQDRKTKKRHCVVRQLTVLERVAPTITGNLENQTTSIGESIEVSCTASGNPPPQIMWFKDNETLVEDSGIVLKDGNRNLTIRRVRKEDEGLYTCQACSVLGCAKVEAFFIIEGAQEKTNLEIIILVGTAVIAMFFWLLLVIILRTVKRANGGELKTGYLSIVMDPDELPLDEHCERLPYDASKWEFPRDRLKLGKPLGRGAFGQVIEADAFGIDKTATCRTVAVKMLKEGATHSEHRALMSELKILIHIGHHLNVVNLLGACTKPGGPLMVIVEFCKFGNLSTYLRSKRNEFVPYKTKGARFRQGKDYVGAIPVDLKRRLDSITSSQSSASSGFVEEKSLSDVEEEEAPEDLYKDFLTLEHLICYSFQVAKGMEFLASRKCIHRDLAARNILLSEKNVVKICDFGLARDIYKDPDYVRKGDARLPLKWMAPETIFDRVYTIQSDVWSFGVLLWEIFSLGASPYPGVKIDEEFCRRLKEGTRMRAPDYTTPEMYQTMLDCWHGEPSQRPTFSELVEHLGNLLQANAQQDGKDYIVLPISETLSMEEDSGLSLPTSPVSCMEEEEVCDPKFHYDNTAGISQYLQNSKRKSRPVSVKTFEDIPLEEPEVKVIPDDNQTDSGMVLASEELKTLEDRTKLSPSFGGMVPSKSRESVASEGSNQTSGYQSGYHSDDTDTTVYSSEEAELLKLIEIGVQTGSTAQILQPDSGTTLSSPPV

[5] = target: Vascular endothelial growth factor receptor 1 (Homo sapiens, UniProt P17948); assay: Inhibition of VEGFR1
Sequence of Vascular endothelial growth factor receptor 1 (P17948 whole entry): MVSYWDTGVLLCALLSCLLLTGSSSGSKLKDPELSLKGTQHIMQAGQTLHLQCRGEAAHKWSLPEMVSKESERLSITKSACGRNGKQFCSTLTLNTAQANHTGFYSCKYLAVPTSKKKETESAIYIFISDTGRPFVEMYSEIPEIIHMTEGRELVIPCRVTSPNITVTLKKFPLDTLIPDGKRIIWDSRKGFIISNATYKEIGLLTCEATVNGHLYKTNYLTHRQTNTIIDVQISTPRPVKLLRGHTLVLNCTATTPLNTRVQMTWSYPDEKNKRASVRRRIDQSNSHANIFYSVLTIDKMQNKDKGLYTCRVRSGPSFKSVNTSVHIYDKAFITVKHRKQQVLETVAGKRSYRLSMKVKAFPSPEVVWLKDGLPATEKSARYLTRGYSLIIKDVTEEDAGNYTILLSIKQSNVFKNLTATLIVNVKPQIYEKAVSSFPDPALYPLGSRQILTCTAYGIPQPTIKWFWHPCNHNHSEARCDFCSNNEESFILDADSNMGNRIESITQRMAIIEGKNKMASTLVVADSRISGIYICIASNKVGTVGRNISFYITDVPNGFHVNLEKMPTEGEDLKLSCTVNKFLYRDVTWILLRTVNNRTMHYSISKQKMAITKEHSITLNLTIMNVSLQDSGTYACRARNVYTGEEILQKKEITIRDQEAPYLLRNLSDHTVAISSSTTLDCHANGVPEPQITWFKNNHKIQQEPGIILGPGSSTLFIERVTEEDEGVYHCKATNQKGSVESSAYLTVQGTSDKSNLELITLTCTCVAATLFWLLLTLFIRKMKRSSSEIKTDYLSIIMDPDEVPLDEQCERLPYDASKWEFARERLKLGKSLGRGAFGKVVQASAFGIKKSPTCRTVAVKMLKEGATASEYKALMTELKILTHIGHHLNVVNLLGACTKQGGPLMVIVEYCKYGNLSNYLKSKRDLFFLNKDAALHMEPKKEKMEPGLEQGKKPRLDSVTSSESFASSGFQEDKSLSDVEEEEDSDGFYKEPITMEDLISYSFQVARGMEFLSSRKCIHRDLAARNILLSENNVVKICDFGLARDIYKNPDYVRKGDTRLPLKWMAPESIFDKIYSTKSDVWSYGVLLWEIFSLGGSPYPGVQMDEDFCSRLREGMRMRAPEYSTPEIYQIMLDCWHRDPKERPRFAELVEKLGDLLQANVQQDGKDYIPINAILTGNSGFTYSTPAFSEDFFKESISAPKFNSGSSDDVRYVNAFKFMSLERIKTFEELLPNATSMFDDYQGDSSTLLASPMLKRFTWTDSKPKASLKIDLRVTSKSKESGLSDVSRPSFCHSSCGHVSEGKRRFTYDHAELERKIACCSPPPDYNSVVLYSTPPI

[6] = target: Receptor tyrosine-protein kinase erbB-2 (Homo sapiens, UniProt P04626); assay: Inhibition of HER2
HepG2 [7] = assay: Antitumor activity against human HepG2 cells xenografted in BALB/c nude mouse assessed as tumor growth inhibition at 20 mg/kg, po qd at 3 doses for 15 days; type: functional; settings: HepG2, 360 h, read-out: TGI
Procedure, shortened: (§2)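 HepG2 hepatocarcinoma cells (1 × 10⁷) implanted sc in the flank of BALB/c-nu mice. Once-daily oral dosing of compound or vehicle began five days after implantation and ran 15 days at 20, 50 or 100 mg/kg. Tumor growth followed; %TGI; mean and SE, n = 8.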

Mus musculus [8] = assay: Toxicity in nude BALB/c mouse xenografted with human HepG2 cells assessed as weight loss at 100 mg/kg, po qd at 3 doses for 15 days; type: organism-based; set-up: dose 100 mg/kg, route oral; settings: in vivo, 360 h; procedure, shortened: as §1
[9] = target: Cyclin-dependent kinase 1 (Homo sapiens, UniProt P06493); assay: Inhibition of CDK1
Sequence of Cyclin-dependent kinase 1 (P06493 whole entry): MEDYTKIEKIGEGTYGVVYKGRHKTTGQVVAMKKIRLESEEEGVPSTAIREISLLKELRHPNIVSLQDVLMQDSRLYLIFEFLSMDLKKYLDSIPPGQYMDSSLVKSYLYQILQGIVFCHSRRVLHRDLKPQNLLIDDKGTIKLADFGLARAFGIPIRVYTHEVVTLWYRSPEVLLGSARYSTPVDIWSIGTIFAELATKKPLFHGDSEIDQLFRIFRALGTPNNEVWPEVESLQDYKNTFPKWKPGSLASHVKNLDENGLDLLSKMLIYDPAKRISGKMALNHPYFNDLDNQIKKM

HepG2 [10] = assay: Antitumor activity against human HepG2 cells xenografted in BALB/c nude mouse assessed as tumor growth inhibition at 50 mg/kg, po qd at 3 doses for 15 days; type: functional; settings: HepG2, 360 h, read-out: TGI; procedure, shortened: as §2
HepG2 [11] = assay: Antitumor activity against human HepG2 cells xenografted in BALB/c nude mouse assessed as tumor growth inhibition administered as po qd at 3 doses for 15 days; type: functional, organism-based; procedure, shortened: as §2
[12] = target: Platelet-derived growth factor receptor alpha (Homo sapiens, UniProt P16234); assay: Inhibition of PDGFRalpha
Sequence of Platelet-derived growth factor receptor alpha (P16234 whole entry): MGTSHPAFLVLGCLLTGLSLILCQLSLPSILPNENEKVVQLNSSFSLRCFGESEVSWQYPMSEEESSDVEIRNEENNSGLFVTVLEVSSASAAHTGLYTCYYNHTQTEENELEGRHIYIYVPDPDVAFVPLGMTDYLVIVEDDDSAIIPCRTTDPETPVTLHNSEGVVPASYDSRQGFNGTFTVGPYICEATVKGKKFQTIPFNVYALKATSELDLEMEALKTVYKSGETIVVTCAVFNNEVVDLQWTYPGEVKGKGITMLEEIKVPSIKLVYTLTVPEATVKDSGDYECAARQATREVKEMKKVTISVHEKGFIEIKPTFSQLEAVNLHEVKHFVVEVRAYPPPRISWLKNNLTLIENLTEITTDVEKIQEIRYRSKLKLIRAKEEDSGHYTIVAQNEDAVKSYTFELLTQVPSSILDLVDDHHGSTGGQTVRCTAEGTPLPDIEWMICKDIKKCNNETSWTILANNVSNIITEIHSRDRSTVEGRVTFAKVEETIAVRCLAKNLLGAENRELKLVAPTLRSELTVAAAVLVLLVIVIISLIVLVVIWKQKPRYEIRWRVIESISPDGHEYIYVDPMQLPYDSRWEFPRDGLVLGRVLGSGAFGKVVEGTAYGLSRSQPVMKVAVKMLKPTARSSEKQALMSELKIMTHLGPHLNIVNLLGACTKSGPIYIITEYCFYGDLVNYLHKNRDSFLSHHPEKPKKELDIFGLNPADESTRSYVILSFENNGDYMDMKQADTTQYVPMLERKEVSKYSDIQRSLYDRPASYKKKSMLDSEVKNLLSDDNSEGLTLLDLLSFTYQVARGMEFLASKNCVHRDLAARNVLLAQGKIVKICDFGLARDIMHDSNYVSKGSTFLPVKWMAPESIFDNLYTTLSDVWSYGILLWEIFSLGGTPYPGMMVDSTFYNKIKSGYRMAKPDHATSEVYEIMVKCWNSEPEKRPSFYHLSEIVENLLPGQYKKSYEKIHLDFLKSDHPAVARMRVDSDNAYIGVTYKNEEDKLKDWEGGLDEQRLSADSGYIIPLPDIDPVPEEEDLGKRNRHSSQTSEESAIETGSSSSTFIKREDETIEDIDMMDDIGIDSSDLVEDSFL

HepG2 [13] = assay: Antitumor activity against human HepG2 cells xenografted in BALB/c nude mouse assessed as tumor growth inhibition at 100 mg/kg, po qd at 3 doses for 15 days; type: functional; settings: HepG2, 360 h, read-out: TGI; procedure, shortened: as §2
[14] = target: Vascular endothelial growth factor receptor 3 (Homo sapiens, UniProt P35916); assay: Inhibition of VEGFR3
[15] = target: Fibroblast growth factor receptor 1 (Homo sapiens, UniProt P11362); assay: Inhibition of FGFR1
Sequence of Fibroblast growth factor receptor 1 (P11362 whole entry): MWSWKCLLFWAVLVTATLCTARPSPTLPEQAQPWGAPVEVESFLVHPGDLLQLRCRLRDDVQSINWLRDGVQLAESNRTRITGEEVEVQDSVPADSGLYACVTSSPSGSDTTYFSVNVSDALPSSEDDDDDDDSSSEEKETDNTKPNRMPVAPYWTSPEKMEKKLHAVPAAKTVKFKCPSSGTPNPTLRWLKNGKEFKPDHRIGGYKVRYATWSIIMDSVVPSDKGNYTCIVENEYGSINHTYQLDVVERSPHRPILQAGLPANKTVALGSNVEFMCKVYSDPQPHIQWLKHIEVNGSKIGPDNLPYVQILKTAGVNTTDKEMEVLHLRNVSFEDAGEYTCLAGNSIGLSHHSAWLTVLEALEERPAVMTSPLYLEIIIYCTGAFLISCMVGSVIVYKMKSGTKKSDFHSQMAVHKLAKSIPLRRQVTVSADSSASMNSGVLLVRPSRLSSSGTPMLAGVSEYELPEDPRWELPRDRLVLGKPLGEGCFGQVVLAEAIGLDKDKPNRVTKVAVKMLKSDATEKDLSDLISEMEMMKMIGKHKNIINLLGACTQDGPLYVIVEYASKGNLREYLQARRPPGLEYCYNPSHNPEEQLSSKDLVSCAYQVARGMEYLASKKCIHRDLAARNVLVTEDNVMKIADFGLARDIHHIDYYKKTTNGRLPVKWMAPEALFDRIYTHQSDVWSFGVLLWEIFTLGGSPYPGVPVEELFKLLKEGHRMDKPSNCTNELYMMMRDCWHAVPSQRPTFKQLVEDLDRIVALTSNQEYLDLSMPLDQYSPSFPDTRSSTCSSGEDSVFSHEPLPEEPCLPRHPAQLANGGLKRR

[16] = Inhibition of AKT
[17] = Solubility of the compound in water; type: physicochemical; settings: buffer

CN1CCC(COc2ccc3c(Nc4ccc(NC(=O)Nc5cccc(F)c5)c(F)c4)ncnc3c2)CC1
IC50 (HUVEC): 67 nM

CN1CCCCC1
pKa [1]: 8.1

CN1CCC(COc2ccc3c(Nc4ccc(CC(=O)Nc5ccc(Cl)c(C(F)(F)F)c5)cc4)ncnc3c2)CC1
IC50 (HUVEC): 258 nM

Cc1ccc(NC(=O)Nc2ccc(Nc3ncnc4cc(OCC5CCN(C)CC5)ccc34)cc2)cc1Br
IC50 (HUVEC): 196 nM

CN1CCC(COc2ccc3c(Nc4ccc(NC(=O)Nc5ccc(Cl)c(C(F)(F)F)c5)cc4)ncnc3c2)CC1
IC50 (HUVEC): 92 nM

CNC(=O)c1cc(Oc2ccc(NC(=O)Nc3ccc(Cl)c(C(F)(F)F)c3)cc2)ccn1 [SORAFENIB]
logP [2]: 5

CN1CCC(COc2ccc3c(Nc4ccc(CC(=O)Nc5cccc(F)c5)cc4)ncnc3c2)CC1
IC50 (HUVEC): 237 nM

CN1CCC(COc2ccc3c(Nc4ccc(NC(=O)Nc5cccc(F)c5)cc4)ncnc3c2)CC1
Activity (Mus musculus [3]): Non-toxic
IC50 (Angiopoietin-1 receptor): > 10000 nM
IC50 [4]: 5.5 nM
IC50 [5]: 1920 nM
IC50 [6]: > 10000 nM
inhibition in vivo at 20 mg/kg (HepG2 [7]): 25.6%
Activity (Mus musculus [8]): Non-toxic
IC50 [9]: 10000 nM
inhibition in vivo at 50 mg/kg (HepG2 [10]): 61.4%
IC50 (HUVEC): 52 nM
TGI (HepG2 [11]): Dose-dependent effect
IC50 [12]: 1360 nM
inhibition in vivo at 100 mg/kg (HepG2 [13]): 83.6%
IC50 [14]: 9.6 nM
IC50 [15]: > 10000 nM
IC50 [16]: 8710 nM

CN1CCC(COc2ccc3c(Nc4ccc(NC(=O)Nc5ccc(F)c(F)c5)cc4)ncnc3c2)CC1
IC50 (HUVEC): 89 nM

CN1CCC(COc2ccc3c(Nc4ccc(NC(=O)Nc5ccc(Br)cc5F)cc4)ncnc3c2)CC1
IC50 (HUVEC): 233 nM

COc1cc2c(Nc3ccc(NC(=O)Nc4cccc(F)c4)cc3)ncnc2cc1OCC1CCN(C)CC1
IC50 (HUVEC): 179 nM

CCNC(=O)Nc1ccc(Nc2ncnc3cc(OCC4CCN(C)CC4)ccc23)cc1
IC50 (HUVEC): 587 nM

CN1CCC(COc2ccc3c(Nc4ccc(NC(=O)NC5CC5)cc4)ncnc3c2)CC1
IC50 (HUVEC): 324 nM

CN1CCC(COc2ccc3c(Nc4ccc(NC(=O)Nc5cccc(F)c5)c(Cl)c4)ncnc3c2)CC1
IC50 (HUVEC): 132 nM

CN1CCC(COc2ccc3c(Nc4ccc(CC(=O)Nc5ccc(F)c(F)c5)cc4)ncnc3c2)CC1
IC50 (HUVEC): 308 nM

COc1cc2c(Nc3ccc(NC(=O)Nc4cccc(F)c4)c(F)c3)ncnc2cc1OCC1CCN(C)CC1
IC50 (HUVEC): 185 nM

COc1cc2c(Nc3ccc(Br)cc3F)ncnc2cc1OCC1CCN(C)CC1 [VANDETANIB]
solubility [17]: soluble
IC50 (HUVEC): 187 nM
